According to publication PMC3275116 (Clinics, 2012):
Where two headings read alike, the source gives them in different places.

How the values were obtained:
[1] = test system: DU-145 prostate cells; details: cited from earlier work
[2] = test system: PC-3 cells; details: cited from earlier work
[3] = cited from earlier work
[4] = test system: PC-3 human prostate carcinoma cells; assay: In vitro cell binding assay with increasing cold conjugate; type: cell-based; details: 120 min
Outline: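 PC3 androgen-independent cells were grown in RPMI 1640 with 10% (v/v) fetal calf serum at 37°C, 5% CO2, harvested near confluency by trypsinization, and seeded at 10^6 cells/well 24 h before assay. Wells received 90 pM 99mTc-labeled peptide with increasing cold conjugate (1 nM to 18 nM) and were incubated 120 min. Cell-associated radioactivity was gamma-counted.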

[5] = test system: PC-3 tumors; type: in vivo; details: PC-3 tumor-bearing mice
[6] = test system: PC-3 tumors; assay: Biodistribution in Nude mice bearing PC-3 tumors; type: in vivo; details: for Blood uptake / Bone uptake / Heart uptake / Lung uptake / Muscle uptake / Spleen uptake / Stomach uptake / Tumor uptake: mean ± SD n = 6
Outline: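 Athymic male nude mice (16 - 20 g) received 5.0×10^6 PC3 cells subcutaneously in the upper back; tumors grew 2–3 weeks to about 1 cm diameter. 99mTc-labeled conjugate was given by tail vein and biodistribution evaluated at 30 and 90 min post-injection; blocking groups were coinjected with excess cold conjugate. Organs were excised, weighed and gamma-counted; %ID/g was computed against injected-dose activity; mean ± SD, n = 6.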

[7] = Biodistribution in healthy Swiss mice; type: in vivo; details: i.v. 0.1 mL/18.5 MBq, mean ± SD n = 6
Outline: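 Male Swiss albino mice (20 - 25 g) received 99mTc-labeled conjugate by tail vein (0.1 mL/18.5 MBq). Six mice per time point were killed by cervical dislocation at 5, 30, 90 and 240 min. Organs were excised, weighed and counted on a NaI(Tl) gamma counter; stomach and intestine were counted after removing luminal contents. %ID/g was calculated using injected-dose activity as standard; mean ± SD.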

[8] = Determination of log P values; type: physicochemical; details: n-octanol/water 3 mL:3 mL, 100 µL radiotracer, gamma counter, triplicate samples
Outline: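 Radiotracer (100 µL; 99mTc labeling by stannous-tartrate exchange at 100°C, 20 min) was added to equal volumes (3 mL each) of n-octanol and water, stirred vigorously and centrifuged. Triplicate samples from each phase were gamma-counted to give the partition ratio and log P.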

**Q.** Which results are given for FRPNRAQDYNTN [DUP-1]?
**A.** binding to DU-145 prostate cells [1]: high affinity; binding to PC-3 cells [2]: high affinity; serum stability [3]: serum-instable

**Q.** What does the source list for “FRPNRAQDYNTNK-SAMA-G-G-G-Ahx-NH2 [99mTc-SAMA-G3-Ahx-DUP-1]”?
**A.** Radioactivity associated with PC3 tumor cells (binding) ([4]; 90 pM 99mTc-labeled peptide, no cold peptide, 37°C): ~1.97%; decrease of binding with cold peptide ([4]; cold conjugate increased 0 to 18 nM, 90 pM tracer): 63%; cold conjugate-blocked tumor uptake ([5]; 30 min post-injection): 82%; cold conjugate-blocked tumor uptake ([5]; 90 min post-injection): 83%; Uptake ratio Tumor/blood ([6]; 30 min post-injection): 1.23; Uptake ratio Tumor/muscle ([6]; 30 min post-injection): 3.15; Blood uptake ([6]; 30 min post-injection): 0.69±0.14 %ID/g; Bone uptake ([6]; 30 min post-injection): 0.31±0.08 %ID/g; Heart uptake ([6]; 30 min post-injection): 0.41±0.02 %ID/g; Lung uptake ([6]; 30 min post-injection): 1.24±0.43 %ID/g; Muscle uptake ([6]; 30 min post-injection): 0.27±0.27 %ID/g; Spleen uptake ([6]; 30 min post-injection): 0.56±0.13 %ID/g; Stomach uptake ([6]; 30 min post-injection): 1.05±0.07 %ID/g; Tumor uptake ([6]; 30 min post-injection): 0.85±0.19 %ID/g; Uptake ratio Tumor/blood ([6]; 90 min post-injection): 1.78; Uptake ratio Tumor/muscle ([6]; 90 min post-injection): 1.32; Blood uptake ([6]; 90 min post-injection): 0.23±0.06 %ID/g; Bone uptake ([6]; 90 min post-injection): 0.30±0.05 %ID/g; Heart uptake ([6]; 90 min post-injection): 0.10±0.10 %ID/g; Lung uptake ([6]; 90 min post-injection): 0.34±0.27 %ID/g; Muscle uptake ([6]; 90 min post-injection): 0.31±0.11 %ID/g; Spleen uptake ([6]; 90 min post-injection): 0.54±0.19 %ID/g; Stomach uptake ([6]; 90 min post-injection): 0.72±0.27 %ID/g; Tumor uptake ([6]; 90 min post-injection): 0.41±0.11 %ID/g; Blood uptake ([7]; 5 min): 1.21±0.02 %ID/g; Bone uptake ([7]; 5 min): 0.84±0.17 %ID/g; Heart uptake ([7]; 5 min): 0.82±0.14 %ID/g; Kidney uptake ([7]; 5 min): 22.62±2.03 %ID/g; Liver uptake ([7]; 5 min): 12.31±2.19 %ID/g; Lung uptake ([7]; 5 min): 1.48±0.23 %ID/g; Muscle uptake ([7]; 5 min): 0.77±0.06 %ID/g; Pancreas uptake ([7]; 5 min): 1.44±0.33 %ID/g; Spleen uptake ([7]; 5 min): 1.37±0.18 %ID/g; Blood uptake ([7]; 30 min): 0.43±0.06 %ID/g; Bone uptake ([7]; 30 min): 0.20±0.01 %ID/g; Heart uptake ([7]; 30 min): 0.24±0.07 %ID/g; Kidney uptake ([7]; 30 min): 21.06±0.41 %ID/g; Liver uptake ([7]; 30 min): 8.58±1.75 %ID/g; Lung uptake ([7]; 30 min): 0.73±0.16 %ID/g; Muscle uptake ([7]; 30 min): 0.14±0.04 %ID/g; Pancreas uptake ([7]; 30 min): 0.18±0.11 %ID/g; Spleen uptake ([7]; 30 min): 0.28±0.07 %ID/g; Blood uptake ([7]; 90 min): 0.08±0.01 %ID/g; Bone uptake ([7]; 90 min): 0.05±0.02 %ID/g; Heart uptake ([7]; 90 min): 0.04±0.01 %ID/g; Kidney uptake ([7]; 90 min): 7.28±2.07 %ID/g; Liver uptake ([7]; 90 min): 1.57±0.57 %ID/g; Lung uptake ([7]; 90 min): 0.15±0.037 %ID/g; Muscle uptake ([7]; 90 min): 0.51±0.01 %ID/g; Pancreas uptake ([7]; 90 min): 0.05±0.01 %ID/g; Spleen uptake ([7]; 90 min): 0.09±0.03 %ID/g; Blood uptake ([7]; 240 min): 0.05±0.01 %ID/g; Bone uptake ([7]; 240 min): 0.05±0.01 %ID/g; Heart uptake ([7]; 240 min): 0.03±0.02 %ID/g; Kidney uptake ([7]; 240 min): 3.22±0.43 %ID/g; Liver uptake ([7]; 240 min): 1.53±0.64 %ID/g; Lung uptake ([7]; 240 min): 0.13±0.07 %ID/g; Muscle uptake ([7]; 240 min): 0.17±0.07 %ID/g; Pancreas uptake ([7]; 240 min): 0.04±0.01 %ID/g; Spleen uptake ([7]; 240 min): 0.07±0.02 %ID/g; partition ratio [8]: 0.00389
